Molecules are shown by their SMILES. Activity calls are given as the source filed them.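 How the source made its calls: active means fitted curve rises past 10% of the positive control signal at or below the top valid tested dose; inconclusive means flat fit between 30 and 70%, or an unreliable fit; inactive means the rest, including signal that falls instead.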

Test system in one assay: not listed separately
The assay is described as follows: caspase-3/7 activation in A1-2A-tBid MEFs, dose response, orthogonal assay for A1 inhibitor project, cell-based, MEF A1-2A-tBid, luminescence, dry powder, set 3 (AID 504360). To be noted: MEF A1-2A-tBid cells, caspase-3/7 luminescence, 3 h; at 35 µM (top of the series). The procedure, abridged: (§1)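 Material – mouse embryonic fibroblasts co-expressing A1 and tBid (A1-2A-tBid), primed · Quantity – 2500 cells per well · Medium – RPMI-1640, 10% FBS · Compound – 100 nL pinned compound · Incubation – 3 h 37 °C compound exposure, then 1 h room-temperature Caspase-Glo · Signal – luminescence from Caspase-Glo 3/7 DEVD-luciferin substrate, 1:1 in 50 mM HEPES · Read-out – Caspase-3/7 activity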
Turning to `CCn1c(=O)c([N+](=O)[O-])c(Sc2ccc(C)cc2)c2ccccc21`, the caspase activation was 1.72% (inactive).

For the molecule `Cc1ccc(Sc2c([N+](=O)[O-])c(=O)n(C)c3ccccc23)cc1`, the caspase activation is 10.3% (inactive). In the case of `Cc1ccc(Sc2c(Sc3ccc(C)cc3)c3ccccc3n(C)c2=O)cc1`, the caspase activation is 0.911% (inactive).

As for `O=C(COc1ccc(Cl)cc1Cl)NNc1nc(N2CCOCC2)nc(N2CCOCC2)n1`, the caspase activation is -1.25% (inactive). In the case of `COc1c([N+](=O)[O-])c(=O)n(C)c2ccccc12`, the caspase activation is 1.76% (inactive). For the molecule `Cc1ccc(Sc2c(Sc3ccc(C)cc3)c3ccccc3n(Cc3ccccc3)c2=O)cc1`, the caspase activation was 1.55% (inactive). As for `COc1ccc(CCNc2nc(N3CCOCC3)nc(N3CCOCC3)n2)cc1OC`, the caspase activation was 1.3% (inactive). For the molecule `COc1ccc(CCNc2nc(N3CCCC3)nc(N3CCCC3)n2)cc1OC`, the caspase activation is 3.4% (inactive). For `Cn1c(=O)c(Sc2ccccn2)c(Sc2ccccn2)c2ccccc21`, the caspase activation is 3.1% (inactive).

Consider `CCn1c(=O)c(Sc2ccc(C)cc2)c(Sc2ccc(C)cc2)c2ccccc21`, for which the caspase activation was 5.31% (inactive).

Turning to `COCCn1c(=O)c(Sc2ccc(C)cc2)c(Sc2ccc(C)cc2)c2ccccc21`, the caspase activation was 1.26% (inactive). Turning to `O=c1[nH]c2ccccc2c(O)c1[N+](=O)[O-]`, the caspase activation is 2.36% (inactive). For `C/C(=N\Nc1nc(N2CCCCC2)nc(N2CCCCC2)n1)c1ccc(F)cc1`, the caspase activation was -0.355% (inactive).

Turning to `Cc1ccc(Sc2c([N+](=O)[O-])c(=O)n(Cc3ccccc3)c3ccccc23)cc1`, the caspase activation was 3.46% (inactive). For the molecule `COc1nc2ccccc2c(Cl)c1[N+](=O)[O-]`, the caspase activation is 1.9% (inactive). In the case of `COc1ccc(N2CCN(c3nc(NCCc4ccc(OC)c(OC)c4)nc(N4CCOCC4)n3)CC2)cc1`, the caspase activation is -0.079% (inactive). Regarding `COc1nc2ccccc2c(Sc2ccc(C)cc2)c1[N+](=O)[O-]`, the caspase activation is 1.61% (inactive).

The test system of the next assay is MEF A1-2A-tBid cells, caspase-3/7 luminescence, 3 h. Described as above.
Details: not given
An outline of the steps:
as §1
As for `CCn1c(=O)c([N+](=O)[O-])c(Cl)c2ccccc21`, the AC10 is 1950 nM. In the case of `Cc1ccc(S(=O)(=O)c2c([N+](=O)[O-])c(=O)n(C)c3ccccc23)cc1`, the AC10 was 3190 nM. Take `COCCn1c(=O)c([N+](=O)[O-])c(Cl)c2ccccc21`: the AC10 was 1470 nM. Turning to `O=c1[nH]c2ccccc2c(Cl)c1[N+](=O)[O-]`, the AC10 was 2540 nM.

Take `O=c1c([N+](=O)[O-])c(Cl)c2ccccc2n1Cc1ccccc1`: the AC10 was 12400 nM.

In the case of `Cn1c(=O)c([N+](=O)[O-])c(S(C)(=O)=O)c2ccccc21`, the AC10 was 3280 nM.

Regarding `Cn1c(=O)c([N+](=O)[O-])c(Sc2ccccn2)c2ccccc21`, the AC10 was 2950 nM. For the molecule `CC1(C)CCC(c2ccc(Cl)cc2)=C(CN2CCN(c3ccc(C(=O)NS(=O)(=O)c4ccc(N[C@H](CCN5CCOCC5)CSc5ccccc5)c(S(=O)(=O)C(F)(F)F)c4)cc3)CC2)C1`, the AC10 is 579 nM. On the same count and under the same terms, the figure for `COCCn1c(=O)c([N+](=O)[O-])c(Sc2ccc(C)cc2)c2ccccc21` is 16700 nM. In the case of `Cn1c(=O)c([N+](=O)[O-])c(Cl)c2ccccc21`, the AC10 is 1880 nM.

Source of the values: PubChem BioAssay AID504360 (Broad Institute, 2011).
